# Screening data deposited in PubChem BioAssay by Johns Hopkins Ion Channel Center.
# Kir21 block: blocks the mouse Kir2.1 inward-rectifier potassium channel | P35561 | HEK293-Kir2.1, FluxOR thallium flux fluorescence; active compounds read low | B-score at 10 µM | actives 0.85% (n = 310,000) | AID 1672;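 active = fluorescence ratio B-score at or below minus 3 SD of library scores, with starting-brightness B-score within 2 SD, cut at about -4.2 in these data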;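 note: channel flux triggered by added potassium and thallium sulfate stimulus; B-score of peak minus minimum fluorescence over baseline after thallium stimulus; more negative B-score means stronger Kir2.1 block with less thallium influx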
# KCNK3 inh: human KCNK3 channel inhibition, primary screen. CHO-KCNK3 thallium flux, FluxOR fluorescence; active compounds read low. AID 602410. O14649. actives 0.84% (n = 340,000). B-score at 10 µM;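 active = B-score under library mean minus 4 SD, starting fluorescence ratio at most library mean plus 5 SD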;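 note: more negative B-score means stronger inhibition of thallium flux through KCNK3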
# KCNQ1 inh: inhibitors of human KCNQ1 potassium channel | P51787 | CHO-K1 KCNQ1, FluxOR thallium flux fluorescence; active compounds read high | B-score at 10 µM | actives 1.3% (n = 310,000);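 active = compounds whose thallium flux B-score, printed positive for inhibition, exceeds three library SD while starting fluorescence stays within three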;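 note: channel opened by potassium depolarization with thallium stimulus after 20 min compound exposure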
# KCNQ1 pot: potentiators or activators of human KCNQ1 potassium channel; P51787; CHO-K1 KCNQ1, thallium flux FluxOR fluorescence; active compounds read high; B-score at 10 µM; actives 0.35% (n = 310,000);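 active = fluorescence ratio B-score, a plate-corrected score, at least three library SD, with initial intensity B-score within 5 SD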
#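 Material: CHO-K1 cells stably expressing KCNQ1. Medium: assay buffer for compound exposure, DMSO matched across wells. Reagent: K+/Tl+ depolarizing stimulus. Compound dosing: single-concentration screen. Times: 37 °C overnight plating, 90-min dark dye load, 20-min compound pretreatment. Technique: FluxOR Tl+ flux fluorescence.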
# KCNK9 inh: inhibitors of human KCNK9 two-pore domain potassium channel | Q9NPC2 | HEK293 KCNK9, FluxOR thallium flux fluorescence; active compounds read low | B-score at 10 µM | actives 1.2% (n = 310,000) | AID 488922;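 active = ratio B-score over 3 SD below the library mean, with starting fluorescence within 5 SD of its mean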;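 note: negative B-score means less thallium flux so channel inhibition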
# Target sequence (Q9NPC2 whole entry, looked up, the tested form may be a part): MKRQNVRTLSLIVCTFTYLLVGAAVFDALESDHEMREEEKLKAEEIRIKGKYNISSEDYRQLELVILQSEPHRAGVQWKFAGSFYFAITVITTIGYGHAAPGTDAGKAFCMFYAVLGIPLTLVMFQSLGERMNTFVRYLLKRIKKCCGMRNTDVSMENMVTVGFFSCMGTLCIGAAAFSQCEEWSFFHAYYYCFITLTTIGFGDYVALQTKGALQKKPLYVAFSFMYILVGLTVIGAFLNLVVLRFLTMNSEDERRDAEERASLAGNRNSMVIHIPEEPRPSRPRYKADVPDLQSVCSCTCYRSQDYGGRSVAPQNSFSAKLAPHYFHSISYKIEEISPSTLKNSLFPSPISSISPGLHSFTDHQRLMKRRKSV
# hERG protect: compounds protecting human hERG from proarrhythmic drug block | Q12809 | CHO-hERG, FluxOR thallium flux, dofetilide IC70 present | activation (rescue from dofetilide block), less the hit threshold, % at 10 µM | actives 0.51% (n = 310,000) | AID 1511;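 active = activation above the mean of controls blocked by dofetilide plus 5 SD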;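 note: thallium influx through hERG after potassium depolarization seen as dye fluorescence rise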
# KCNK3 inh conf: confirmation of human KCNK3 two-pore domain potassium channel inhibitors. actives 99% (n = 2,400). ratio percent of control, % at 10 µM. shares compounds with KCNK3 inh. CHO-KCNK3 thallium flux, FluxOR fluorescence; 0% buffer, 100% carvedilol maximal block;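 active = ratio percent of control, averaged over triplicates, above buffer control mean plus 5 SD, cut at about 64% in these data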;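 note: ratio is the fluorescence rise from min to max over baseline after thallium stimulus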
# KCNK3 uninduced: activity in cells without induced KCNK3 expression. shares compounds with KCNK3 inh. non-induced KCNK3 parental cells, FluxOR thallium flux; active compounds read low. thallium flux ratio (lower = more inhibition) at 10 µM. actives 40% (n = 2,400). AID 651747;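 active = thallium flux ratio, averaged over three wells, more than 5 SD below the buffer control mean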;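 note: host cells are CHO cells without KCNK3 induction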
# Hits are given with their value; 0 = inactive; - = not tested or not shown. Hits are enriched below; roughly 3.7% of the tested compounds scored in any of these assays.
SMILES,Kir21 block,KCNK3 inh,KCNQ1 inh,KCNQ1 pot,KCNK9 inh,hERG protect,KCNK3 inh conf,KCNK3 uninduced
Cc1cc(N2CCC(C(=O)NC3CC3)CC2)nc(-c2ccccc2)n1,0,0,0,0,0,0,-,-
CCn1c(O)c(/C=N/N=C/c2ccccc2)c2ccc(C3=NNC(=O)CC3)cc21,0,-8.9,0,0,0,0,131,0.12
CCOc1ccc(S(=O)(=O)N(CC)CC(=O)NC2CCS(=O)(=O)C2)cc1 (stereo not given),-,0,-,-,-,-,-,-
CSCCC(NC(=O)c1ccco1)C(=O)N1CCN(C(c2ccccc2)c2ccccc2)CC1 (stereo not given),-,0,-,-,-,-,-,-
O=C(Nc1nc(-c2cccs2)cs1)c1ccc(Cl)s1,0,-23.5,0,0,0,0,86.3,0
Cc1cc(C)c2c(CN3CCC(C)CC3)cc(=O)oc2c1C,0,-11.8,0,0,0,0,103.0,0
COc1ccc(C)cc1-n1c(SCC(=O)Nc2cc(C)on2)nc2sc(C)c(C)c2c1=O,0,-11,0,0,0,0,128,0
Cc1ccc(S(=O)(=O)N(C)C)cc1NC(=O)COC(=O)c1c(-c2ccccc2)noc1C,0,-9,0,0,0,0,91,0
COC(=O)C1CCN(c2nc3ccccc3nc2C(C#N)C(=O)OCC(C)C)CC1 (stereo not given),0,0,0,0,-6.8,0,117,0.15
COc1cccc(CN2CCC(N(CCc3ccccc3)Cc3ccccc3)CC2)c1OC,0,0,0,0,0,0,-,-
CC1(C)C2CCC1(C)C1(C2)NC(=O)c2ccccc2O1 (stereo not given),0,0,0,0,0,0,-,-
COC(=O)c1c(S(=O)(=O)NCc2ccccc2)sc(C(=O)O)c1C,0,-10.8,0,0,0,0,120.7,0.158
O=C(COC(=O)c1cc(Br)ccc1O)Nc1cc(S(=O)(=O)N2CCCC2)ccc1Cl,0,-9.5,0,0,-6.6,0,96,0
Cc1cc(C)c(S(=O)(=O)N2CCc3ccccc32)c(C)c1,0,-13,6,0,0,0,115,0.13
O=c1nc(SCc2cccc(C(F)(F)F)c2)nc2ccccn12,0,0,0,0,0,0,-,-
Cc1cccc(N2CCN(C(=O)c3ccc(CS(=O)Cc4ccc(Cl)cc4)o3)CC2)c1C (stereo not given),0,0,0,0,0,0,-,-
Nc1ncnc(N2CCOCC2)n1,-,0,-,-,-,-,-,-
CC1=CC(C)(C)N2C(=O)C3(C(C#N)=C(N)Oc4cc(O)ccc43)c3c(C)c(C)cc1c32 (stereo not given),0,-8.91,0,0,0,0,81.0,0.16
CCOC(=O)C1(CCOc2ccccc2)CCN(Cc2cc(OC)c3c(c2)OCO3)CC1,0,0,0,0,0,0,-,-
COc1ccccc1C(CNc1nc(C(F)(F)F)nc2ccccc12)N(C)C (stereo not given),0,0,0,0,0,0,-,-
O=c1[nH]c([N+](=O)[O-])nn1C(c1ccccc1)c1ccccc1,0,-10.1,0,0,0,0,0,0
CC(C)=CCc1c(O)ccc2c1OC(c1ccc(O)c(O)c1)CC2=O (stereo not given),-7.1,-12,0,0,-6.6,0,138,0.12
O=C(OCc1nnc(-c2ccccc2)o1)C1CCN(S(=O)(=O)c2cccs2)CC1,0,0,0,0,0,0,-,-
Cc1cc(N2CCCC2)c(F)cc1/C=C\[N+](=O)[O-],-7.7,-10,0,0,0,0,128,0.099
O=C(Nc1ccc(Cl)cn1)c1ccc2ccccc2n1,0,-8.7,0,0,0,0,93,0
SMILES,Kir21 block,KCNK3 inh,KCNQ1 inh,KCNQ1 pot,KCNK9 inh,hERG protect,KCNK3 inh conf,KCNK3 uninduced
COc1cccc(NC(=O)CN2C(=O)COc3ccc(Cl)cc32)c1,0,-9.8,0,0,0,0,101,0
CCC1CCCCN1S(=O)(=O)c1ccc(NC(=O)c2ccncc2)cc1 (stereo not given),0,-9.99,0,0,0,0,121.3,0
O=C(CSc1nc(Nc2ccccc2)nc(N2CCOCC2)n1)Nc1cccc([N+](=O)[O-])c1,0,-11,0,0,0,0,110,0.15
CC(C)(C)c1cc(C(=O)NNC(=O)Nc2ccccc2)n(Cc2ccccc2)n1,0,0,0,0,0,0,-,-
Cc1ccc(C)c(-c2cc(C(=O)Nc3cccnc3)c3ccccc3n2)c1,0,-12,6,0,-8,0,125,0.12
Cc1ccc(C)c(NC(=S)NCc2ccc3[nH]c4c(c3c2)CCCC4)c1,0,-13.5,0,0,0,0,119.7,0.142
CC(C)CCNCC(O)CON=C1c2ccccc2-c2ccccc21 (stereo not given),-4.5,-8.8,0,0,0,0,104,0
Cc1ccc2cc(CN(CC(C)C)S(=O)(=O)c3cccc4nonc34)c(=O)[nH]c2c1,0,0,0,0,0,0,-,-
C[C@H](CO)N1C[C@H](C)[C@@H](CN(C)S(C)(=O)=O)Oc2ccc(NC(=O)Cn3cnnn3)cc2C1=O,-,0,-,-,-,-,-,-
CCOc1ccc(NC(=O)CN(C)C(=O)c2ccc3c(c2)C(=O)N(CCC(C)C)C3=O)cc1OCC,0,0,0,0,0,0,-,-
O=C(COC(=O)c1ccc(CO)cc1)Nc1ccc(OC(F)F)cc1,0,0,0,0,0,0,-,-
CC(C)CC(c1nnnn1Cc1ccccc1)N1CCC(C(N)=O)CC1 (stereo not given),0,0,0,0,0,0,-,-
CCn1c(=NC(=O)c2cccc(N3C(=O)CCC3=O)c2)sc2c(C)ccc(OC)c21,0,-9.4,0,0,0,0,106,0
COc1ccc(Br)cc1C1CC(=O)C(C)C(c2cc(Br)ccc2OC)N1 (stereo not given),0,0,0,0,0,0,-,-
CN1C2C(Br)CCCCN2c2ccc(F)cc2S1(=O)=O (stereo not given),0,0,0,0,0,0,-,-
CCC(C)c1ccc(NC(=O)C2CC3CCC2C3)cc1 (stereo not given),0,-9.4,0,0,-6.6,0,116,0
CN(Cc1ccccc1)c1oc(COc2ccccc2F)nc1C#N,0,-13,0,0,0,0,115,0.14
COc1ccc2nc(N)sc2c1,0,0,0,0,0,0,-,-
COCCOC(=O)c1c(C)oc2ccc(OC(=O)c3c(OC)cccc3OC)cc12,0,-10,0,0,0,0,104,0
O=C(NCc1ccccc1)C(c1ccc(F)cc1)N(C(=O)c1csnn1)C1CC1 (stereo not given),0,0,0,0,0,0,-,-
Cc1ccc([N+](=O)[O-])cc1NC(=O)c1cccnc1,0,0,0,0,0,0,-,-
Fc1ccc(C2=NN(c3ccccc3)C(c3ccco3)C2)cc1 (stereo not given),0,0,0,0,0,0,-,-
O=S1(=O)CCN(Cc2ccccc2C(F)(F)F)CC1,0,0,0,0,0,0,-,-
